From ChEMBL document CHEMBL1811897, “Nicotinic acetylcholine receptor efficacy and pharmacological properties of 3-(substituted phenyl)-2β-substituted tropanes” (J Med Chem, 2010) come the findings set out here.

pIC50: −log10 of the molar value. Calls of active or inactive are those of the source. Bounds are passed on as bounds.

T1 sequence (P17787 whole entry): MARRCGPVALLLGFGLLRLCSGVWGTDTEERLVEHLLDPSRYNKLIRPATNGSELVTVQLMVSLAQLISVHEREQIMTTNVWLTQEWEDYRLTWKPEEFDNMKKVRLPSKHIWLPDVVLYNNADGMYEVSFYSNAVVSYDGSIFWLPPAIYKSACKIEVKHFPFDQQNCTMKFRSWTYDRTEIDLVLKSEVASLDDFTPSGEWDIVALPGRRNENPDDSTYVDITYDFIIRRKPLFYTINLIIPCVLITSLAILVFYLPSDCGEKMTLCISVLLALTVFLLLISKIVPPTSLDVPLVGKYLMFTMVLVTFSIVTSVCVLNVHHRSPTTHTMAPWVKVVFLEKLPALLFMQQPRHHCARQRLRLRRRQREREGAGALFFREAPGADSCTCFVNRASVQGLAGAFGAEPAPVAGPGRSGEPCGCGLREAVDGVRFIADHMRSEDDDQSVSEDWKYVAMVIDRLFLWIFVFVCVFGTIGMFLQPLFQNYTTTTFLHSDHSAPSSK
T1 sequence (P43681 whole entry): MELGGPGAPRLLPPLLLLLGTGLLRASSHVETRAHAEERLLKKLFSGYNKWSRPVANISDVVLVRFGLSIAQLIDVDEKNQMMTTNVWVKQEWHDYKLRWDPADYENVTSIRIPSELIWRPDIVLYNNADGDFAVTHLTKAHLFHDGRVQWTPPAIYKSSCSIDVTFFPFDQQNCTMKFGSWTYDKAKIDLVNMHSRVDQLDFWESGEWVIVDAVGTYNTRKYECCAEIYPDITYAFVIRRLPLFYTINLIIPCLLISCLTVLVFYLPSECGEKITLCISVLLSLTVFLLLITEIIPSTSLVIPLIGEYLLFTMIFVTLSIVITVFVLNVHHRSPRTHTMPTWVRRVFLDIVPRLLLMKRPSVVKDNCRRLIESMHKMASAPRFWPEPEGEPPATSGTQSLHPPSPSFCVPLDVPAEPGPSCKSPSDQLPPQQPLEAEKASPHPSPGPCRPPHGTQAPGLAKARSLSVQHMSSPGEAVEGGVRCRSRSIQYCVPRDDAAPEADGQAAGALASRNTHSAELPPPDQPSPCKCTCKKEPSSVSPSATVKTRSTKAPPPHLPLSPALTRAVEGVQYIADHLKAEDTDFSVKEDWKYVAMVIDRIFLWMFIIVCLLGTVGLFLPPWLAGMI
T3 sequence (P02708 whole entry): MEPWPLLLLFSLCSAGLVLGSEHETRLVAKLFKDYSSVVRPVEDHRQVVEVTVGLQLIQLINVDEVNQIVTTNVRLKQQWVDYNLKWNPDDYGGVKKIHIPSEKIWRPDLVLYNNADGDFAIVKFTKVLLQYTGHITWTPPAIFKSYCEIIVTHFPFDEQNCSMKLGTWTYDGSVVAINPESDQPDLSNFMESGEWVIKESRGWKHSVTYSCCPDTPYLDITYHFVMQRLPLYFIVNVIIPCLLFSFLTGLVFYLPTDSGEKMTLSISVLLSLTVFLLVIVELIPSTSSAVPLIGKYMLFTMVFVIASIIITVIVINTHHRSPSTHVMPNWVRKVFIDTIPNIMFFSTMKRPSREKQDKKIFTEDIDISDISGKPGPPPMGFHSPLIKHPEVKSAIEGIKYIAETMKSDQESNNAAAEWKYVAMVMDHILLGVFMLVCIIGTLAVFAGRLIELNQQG
T3 sequence (P07510 whole entry): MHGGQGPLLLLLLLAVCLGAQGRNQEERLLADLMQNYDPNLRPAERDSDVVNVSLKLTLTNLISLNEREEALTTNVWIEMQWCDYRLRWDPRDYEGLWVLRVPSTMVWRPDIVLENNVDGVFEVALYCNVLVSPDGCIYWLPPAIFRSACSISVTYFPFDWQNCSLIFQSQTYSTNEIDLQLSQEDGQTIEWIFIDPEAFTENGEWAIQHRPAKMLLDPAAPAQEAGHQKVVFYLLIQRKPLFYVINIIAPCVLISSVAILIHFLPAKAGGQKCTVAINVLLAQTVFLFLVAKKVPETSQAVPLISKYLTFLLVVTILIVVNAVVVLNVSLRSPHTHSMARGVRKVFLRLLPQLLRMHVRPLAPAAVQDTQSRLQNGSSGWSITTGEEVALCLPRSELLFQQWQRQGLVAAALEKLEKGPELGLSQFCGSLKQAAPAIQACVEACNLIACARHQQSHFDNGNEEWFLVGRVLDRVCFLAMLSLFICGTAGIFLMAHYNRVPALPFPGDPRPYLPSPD
T3 sequence (P11230 whole entry): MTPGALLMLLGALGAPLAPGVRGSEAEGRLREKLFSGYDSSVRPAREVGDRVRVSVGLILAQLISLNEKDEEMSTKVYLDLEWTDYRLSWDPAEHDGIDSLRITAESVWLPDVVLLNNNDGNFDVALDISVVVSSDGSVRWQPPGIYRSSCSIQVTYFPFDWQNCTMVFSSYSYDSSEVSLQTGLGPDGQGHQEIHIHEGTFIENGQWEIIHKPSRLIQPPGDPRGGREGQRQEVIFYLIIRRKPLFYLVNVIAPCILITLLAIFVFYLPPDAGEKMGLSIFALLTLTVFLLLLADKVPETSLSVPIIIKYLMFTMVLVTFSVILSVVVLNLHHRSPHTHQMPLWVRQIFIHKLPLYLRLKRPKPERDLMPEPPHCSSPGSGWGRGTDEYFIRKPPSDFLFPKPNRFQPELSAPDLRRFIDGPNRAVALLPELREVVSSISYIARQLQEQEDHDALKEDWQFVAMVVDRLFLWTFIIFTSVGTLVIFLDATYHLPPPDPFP
T3 sequence (Q07001 whole entry): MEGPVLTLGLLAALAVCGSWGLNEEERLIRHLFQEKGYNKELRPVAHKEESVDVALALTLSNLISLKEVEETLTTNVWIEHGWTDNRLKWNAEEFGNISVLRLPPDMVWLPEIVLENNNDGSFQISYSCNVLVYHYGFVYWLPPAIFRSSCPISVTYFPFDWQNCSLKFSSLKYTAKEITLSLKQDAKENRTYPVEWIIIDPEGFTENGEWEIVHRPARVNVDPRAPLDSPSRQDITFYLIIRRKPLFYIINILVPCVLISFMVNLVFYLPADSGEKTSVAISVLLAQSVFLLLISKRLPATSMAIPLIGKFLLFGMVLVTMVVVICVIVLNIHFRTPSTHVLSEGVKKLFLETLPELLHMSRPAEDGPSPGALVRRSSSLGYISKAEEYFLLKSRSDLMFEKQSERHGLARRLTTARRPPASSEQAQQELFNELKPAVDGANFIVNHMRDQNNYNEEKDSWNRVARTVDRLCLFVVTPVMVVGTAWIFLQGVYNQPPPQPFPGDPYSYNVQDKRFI
Sequence of Sodium-dependent dopamine transporter (Q01959 whole entry): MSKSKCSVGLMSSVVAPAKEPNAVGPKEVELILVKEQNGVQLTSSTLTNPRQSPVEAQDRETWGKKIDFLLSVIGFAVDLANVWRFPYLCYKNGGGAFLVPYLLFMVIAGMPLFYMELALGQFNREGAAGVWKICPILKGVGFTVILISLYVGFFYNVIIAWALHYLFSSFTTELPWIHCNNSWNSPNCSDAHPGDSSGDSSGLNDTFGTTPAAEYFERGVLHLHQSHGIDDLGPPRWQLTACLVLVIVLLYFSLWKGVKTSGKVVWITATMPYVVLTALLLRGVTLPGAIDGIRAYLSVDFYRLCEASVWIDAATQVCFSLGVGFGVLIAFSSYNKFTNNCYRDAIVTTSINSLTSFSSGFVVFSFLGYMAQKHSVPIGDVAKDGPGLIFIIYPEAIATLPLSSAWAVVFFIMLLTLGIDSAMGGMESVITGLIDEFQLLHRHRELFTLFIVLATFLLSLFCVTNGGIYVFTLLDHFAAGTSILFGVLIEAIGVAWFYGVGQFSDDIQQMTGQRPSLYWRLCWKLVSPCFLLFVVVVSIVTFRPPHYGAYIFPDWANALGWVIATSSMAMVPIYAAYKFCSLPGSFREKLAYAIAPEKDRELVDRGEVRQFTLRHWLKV

In the first assay the target is T1, Neuronal acetylcholine receptor; alpha4/beta2 (Homo sapiens, UniProt P17787+P43681). In words: Antagonist activity against human alpha4beta2 nAChR in SHEP1 cells assessed as inhibition of carbamylcholine induced 86Rb+ efflux. It counts as functional, cell-based. The essentials:
(§1)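 86Rb+ efflux was evoked by carbamylcholine at its EC80–EC90 concentration, with test ligand present. Cells were TE671/RD (α1*), SH-SY5Y (α3β4*) or transfected SH-EP1 (α4β2 or α4β4). For weak antagonists the minimum was fixed at 0%.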
For `COC(=O)[C@H]1[C@@H](c2ccc(Cl)c(C)c2)C[C@@H]2CC[C@H]1N2C`, the pIC50 – broadly, the negative decadic logarithm of the IC50, by convention in mol/L – was 5.01.
On the same count and under the same terms, for `Cc1ccc([C@H]2C[C@@H]3CC[C@H]([C@H]2c2cc(-c4ccc(Cl)cc4)no2)N3C)cc1` the value was 3.03.

The target in the next assay is Cannabinoid receptor 1 (Homo sapiens) (UniProt P21554). In words: Positive allosteric modulator activity at CB1 receptor.
On to `Cc1ccc([C@H]2C[C@@H]3CC[C@H]([C@H]2c2cc(-c4ccc(Cl)cc4)no2)N3C)cc1`, for which the result was Active.

The subject of another assay is Mus musculus. Put plainly: Inhibition of nicotine-induced hypolocomotion in ICR mouse assessed as number of photocell interruption dministered subcutaneously 15 mins prior to nicotine challenge and measured after 5 mins of […] nicotine challenge. Also on record: dose 1.5 mg/kg, route subcutaneous. It counts as functional, organism-based.
Consider `COC(=O)[C@H]1[C@@H](c2ccc(Cl)c(C)c2)C[C@@H]2CC[C@H]1N2C`, for which the IC50 came out at 0.11 mg/kg.
As for `Cc1ccc([C@H]2C[C@@H]3CC[C@H]([C@H]2c2cc(-c4ccc(Cl)cc4)no2)N3C)cc1`, the IC50 came to 8.7 mg/kg.

The target of a further assay is T2, Neuronal acetylcholine receptor; alpha4/beta4 (Homo sapiens, UniProt P30926+P43681). Put plainly: Agonist activity against human alpha4beta4 nAChR in SHEP1 cells assessed as 86Rb+ efflux at 5 nM to 100 uM. It counts as functional, cell-based. Summed up:
(§2)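 Test ligands were applied alone at ~5 nM to 100 μM in 86Rb+ efflux assays. Cells were TE671/RD (endogenous muscle-type α1*), SH-SY5Y (endogenous α3β4*) or transfected SH-EP1 (human α4β2 or α4β4). Non-specific efflux was subtracted. Intrinsic activity was normalized to specific efflux, defined as efflux with fully efficacious carbamylcholine minus efflux with buffer alone.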
`COC(=O)[C@H]1[C@@H](c2ccc(Cl)c(C)c2)C[C@@H]2CC[C@H]1N2C`: the outcome was inactive.
For the compound `Cc1ccc([C@H]2C[C@@H]3CC[C@H]([C@H]2c2cc(-c4ccc(Cl)cc4)no2)N3C)cc1`, the outcome was inactive.

The target of a further assay is Sodium-dependent noradrenaline transporter (Homo sapiens, UniProt P23975). In words: Inhibition of human NET expressed in HEK293 cells assessed as inhibition of [3H]NE reuptake after 10 mins by scintillation counting. It counts as cell-based.
Sequence of Sodium-dependent noradrenaline transporter (P23975 whole entry): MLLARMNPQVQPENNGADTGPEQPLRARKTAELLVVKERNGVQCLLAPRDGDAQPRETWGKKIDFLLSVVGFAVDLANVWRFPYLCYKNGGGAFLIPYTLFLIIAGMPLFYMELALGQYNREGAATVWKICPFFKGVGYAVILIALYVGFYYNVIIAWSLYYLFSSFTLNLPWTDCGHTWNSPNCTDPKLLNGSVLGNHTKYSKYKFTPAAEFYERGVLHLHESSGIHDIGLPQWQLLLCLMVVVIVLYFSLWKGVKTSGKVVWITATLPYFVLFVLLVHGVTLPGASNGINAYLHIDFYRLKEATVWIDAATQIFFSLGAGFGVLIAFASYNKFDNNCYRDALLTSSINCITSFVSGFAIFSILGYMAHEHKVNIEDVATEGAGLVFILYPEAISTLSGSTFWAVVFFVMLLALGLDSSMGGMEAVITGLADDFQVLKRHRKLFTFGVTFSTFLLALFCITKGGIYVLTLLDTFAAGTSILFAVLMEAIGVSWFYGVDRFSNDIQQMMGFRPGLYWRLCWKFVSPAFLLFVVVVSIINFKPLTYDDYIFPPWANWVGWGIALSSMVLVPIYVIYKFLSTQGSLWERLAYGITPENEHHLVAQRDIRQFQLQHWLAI
Turning to `COC(=O)[C@H]1[C@@H](c2ccc(Cl)c(C)c2)C[C@@H]2CC[C@H]1N2C`, the pIC50 is 8.96.
Same read-out and setting: under `Cc1ccc([C@H]2C[C@@H]3CC[C@H]([C@H]2c2cc(-c4ccc(Cl)cc4)no2)N3C)cc1` stands 6.51.

The target in the next assay is T3, Acetylcholine receptor; alpha1/beta1/delta/gamma (Homo sapiens, UniProt P02708+P07510+P11230+Q07001). In words: Antagonist activity against human muscle-type alpha1beta1gammadelta nAChR in TE671/RD cells assessed as inhibition of carbamylcholine induced 86Rb+ efflux. It counts as functional, cell-based. Summed up:
as §1
Regarding `COC(=O)[C@H]1[C@@H](c2ccc(Cl)c(C)c2)C[C@@H]2CC[C@H]1N2C`, the pIC50 is 4.59.
In the case of `Cc1ccc([C@H]2C[C@@H]3CC[C@H]([C@H]2c2cc(-c4ccc(Cl)cc4)no2)N3C)cc1`, the pIC50 was 4.02.

The species named for the next assay is Homo sapiens. In words: Selectivity for human NET over human ganglionic alpha3beta4alpha5beta2 nAChR.
For the compound `COC(=O)[C@H]1[C@@H](c2ccc(Cl)c(C)c2)C[C@@H]2CC[C@H]1N2C`, the Ratio IC50 was found to be 3500.

For another assay, the species on record is Homo sapiens. Put plainly: Selectivity for human NET over human DAT.
In the case of `COC(=O)[C@H]1[C@@H](c2ccc(Cl)c(C)c2)C[C@@H]2CC[C@H]1N2C`, the Ratio IC50 was determined as 2.

The species entered for a further assay is Homo sapiens. In words: Selectivity for human ganglionic alpha3beta4alpha5beta2 nAChR over human alpha4beta2 nAChR.
Regarding `COC(=O)[C@H]1[C@@H](c2ccc(Cl)c(C)c2)C[C@@H]2CC[C@H]1N2C`, the Ratio IC50 was found to be 3.

The target in a further assay is Sodium-dependent serotonin transporter (Homo sapiens, UniProt P31645). In words: Inhibition of human SERTexpressed in HEK293 cells assessed as inhibition of [3H]5HT reuptake after 10 mins by scintillation counting. It counts as cell-based.
Sequence of Sodium-dependent serotonin transporter (P31645 whole entry): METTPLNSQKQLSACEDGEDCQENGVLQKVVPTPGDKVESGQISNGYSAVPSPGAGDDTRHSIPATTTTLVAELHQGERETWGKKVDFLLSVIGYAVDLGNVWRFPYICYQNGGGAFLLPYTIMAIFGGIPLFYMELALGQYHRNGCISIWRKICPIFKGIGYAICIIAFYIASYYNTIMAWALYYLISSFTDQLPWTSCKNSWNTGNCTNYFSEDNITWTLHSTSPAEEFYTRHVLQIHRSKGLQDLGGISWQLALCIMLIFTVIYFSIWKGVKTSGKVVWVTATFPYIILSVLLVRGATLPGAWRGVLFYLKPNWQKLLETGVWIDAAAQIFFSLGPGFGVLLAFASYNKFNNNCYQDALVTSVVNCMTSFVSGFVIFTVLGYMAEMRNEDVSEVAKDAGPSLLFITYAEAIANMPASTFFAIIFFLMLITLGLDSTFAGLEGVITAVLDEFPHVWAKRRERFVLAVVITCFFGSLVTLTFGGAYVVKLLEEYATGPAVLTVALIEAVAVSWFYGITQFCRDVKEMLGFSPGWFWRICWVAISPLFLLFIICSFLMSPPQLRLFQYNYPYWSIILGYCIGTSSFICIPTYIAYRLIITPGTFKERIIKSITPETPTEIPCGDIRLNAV
As to `COC(=O)[C@H]1[C@@H](c2ccc(Cl)c(C)c2)C[C@@H]2CC[C@H]1N2C`, the pIC50 was 9.00.
`Cc1ccc([C@H]2C[C@@H]3CC[C@H]([C@H]2c2cc(-c4ccc(Cl)cc4)no2)N3C)cc1`: the pIC50 is below 4.00.

In the next assay the test system is Mus musculus. In words: Antipyretic activity against nicotine-induced hypothermia in ICR mouse assessed as change in rectal temperature dministered subcutaneously 15 mins prior to nicotine challenge and measured after 30 mins of 2.5 mg/kg nicotine challenge. It counts as functional, organism-based. Also on record: dose 2.5 mg/kg, route subcutaneous. The essentials: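 Male ICR mice (20–25 g) were pretreated with saline or test drug 15 min before s.c. nicotine at 2.5 mg/kg. Rectal temperature was read by thermistor probe (24 mm insertion) just before and 30 min after nicotine, and the change was taken. Ambient temperature was 21–24 °C. AD50 with confidence limits came from ≥4 doses and ≥8 mice per dose.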
In the case of `COC(=O)[C@H]1[C@@H](c2ccc(Cl)c(C)c2)C[C@@H]2CC[C@H]1N2C`, the IC50 turned out to be 0.14 mg/kg.
For the compound `Cc1ccc([C@H]2C[C@@H]3CC[C@H]([C@H]2c2cc(-c4ccc(Cl)cc4)no2)N3C)cc1`, the IC50 was above 20 mg/kg.

A further assay concerns the target T2, Neuronal acetylcholine receptor; alpha4/beta4. In words: Antagonist activity against human alpha4beta4 nAChR in SHEP1 cells assessed as inhibition of carbamylcholine induced 86Rb+ efflux. It counts as functional, cell-based. The essentials:
as §1
For the compound `COC(=O)[C@H]1[C@@H](c2ccc(Cl)c(C)c2)C[C@@H]2CC[C@H]1N2C`, the pIC50 is 4.62.
As to `Cc1ccc([C@H]2C[C@@H]3CC[C@H]([C@H]2c2cc(-c4ccc(Cl)cc4)no2)N3C)cc1`, the pIC50 was 4.24.

In another assay the test system is Mus musculus. Put plainly: Inhibition of nicotine-induced antinociception activity in ICR mouse assessed as latency to remove tail administered subcutaneously 15 mins prior to nicotine challenge and measured after 5 mins of 2.5 mg/kg nicotine challenge by tail-flick test. It counts as functional, organism-based. On the set-up: dose 2.5 mg/kg, route subcutaneous. The essentials:
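Radiant heat was aimed at the upper tail, with a 10 s cutoff. Baseline latency was 2–4 s for each mouse. Response was expressed as %MPE. AD50 with confidence limits came from ≥4 doses and ≥8 mice per dose.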
(In general: Hot-plate and tail-flick tests time the reaction to a heat stimulus.)
On to `COC(=O)[C@H]1[C@@H](c2ccc(Cl)c(C)c2)C[C@@H]2CC[C@H]1N2C`, for which the IC50 was 0.21 mg/kg.
Still for that read-out and setting: for `Cc1ccc([C@H]2C[C@@H]3CC[C@H]([C@H]2c2cc(-c4ccc(Cl)cc4)no2)N3C)cc1` the value was above 20 mg/kg.

The test system of a further assay is Mus musculus. Put plainly: Inhibition of nicotine-induced conditioned place preference in ICR mouse assessed as activity count and time spent in chamberdministered subcutaneously 15 mins prior to 0.5 mg/kg nicotine challenge up to 4 days using photosensors. It counts as functional, organism-based. On the set-up: dose 0.5 mg/kg, route subcutaneous. Summed up:
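Unbiased three-compartment CPP in male ICR mice. Day 1: 5 min confinement to the middle compartment, then 15 min free access; mice were grouped by equal bias. Days 2–4: vehicle or test drug s.c. 15 min before nicotine (0.5 mg/kg s.c.) in the paired side, with saline on the opposite side, 20 min sessions. Day 5: drug-free test with photosensor recording. AD50 from ≥3 doses, ≥8 mice per dose.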
For `COC(=O)[C@H]1[C@@H](c2ccc(Cl)c(C)c2)C[C@@H]2CC[C@H]1N2C`, the IC50 is 0.25 mg/kg.
On the same count and under the same terms, for `Cc1ccc([C@H]2C[C@@H]3CC[C@H]([C@H]2c2cc(-c4ccc(Cl)cc4)no2)N3C)cc1` the value was 0.013 mg/kg.

Another assay concerns the target Sodium-dependent dopamine transporter (Homo sapiens, UniProt Q01959). In words: Inhibition of human DAT expressed in HEK293 cells assessed as inhibition of [3H]DA reuptake after 10 mins by scintillation counting. It counts as cell-based.
With `COC(=O)[C@H]1[C@@H](c2ccc(Cl)c(C)c2)C[C@@H]2CC[C@H]1N2C`, the pIC50 is 8.70.
Still for that read-out and setting: for `Cc1ccc([C@H]2C[C@@H]3CC[C@H]([C@H]2c2cc(-c4ccc(Cl)cc4)no2)N3C)cc1` the value was 7.96.

For the next assay, the target named is T1, Neuronal acetylcholine receptor; alpha4/beta2. In words: Agonist activity at human alpha4beta2 nAChR in SHEP1 cells assessed as 86Rb+ efflux at 5 nM to 100 uM. It counts as functional, cell-based. Summed up: as §2
`COC(=O)[C@H]1[C@@H](c2ccc(Cl)c(C)c2)C[C@@H]2CC[C@H]1N2C`: the result was inactive.
As to `Cc1ccc([C@H]2C[C@@H]3CC[C@H]([C@H]2c2cc(-c4ccc(Cl)cc4)no2)N3C)cc1`, the result was inactive.

The target in the next assay is T3, Acetylcholine receptor; alpha1/beta1/delta/gamma. Put plainly: Agonist activity at human muscle-type alpha1beta1gammadelta nAChR in TE671/RD cells assessed as 86Rb+ efflux at 5 nM to 100 uM. It counts as functional, cell-based. Summed up: as §2
Turning to `COC(=O)[C@H]1[C@@H](c2ccc(Cl)c(C)c2)C[C@@H]2CC[C@H]1N2C`, the result was inactive.
In the case of `Cc1ccc([C@H]2C[C@@H]3CC[C@H]([C@H]2c2cc(-c4ccc(Cl)cc4)no2)N3C)cc1`, the outcome was inactive.

In another assay the test system is Mus musculus. Put plainly: Inhibition of nicotine-induced antinociception activity in ICR mouse assessed as paw licking and jumping latency dministered subcutaneously 15 mins prior to nicotine challenge and measured after 5 mins of 2.5 mg/kg nicotine challenge by hot plate test. It counts as functional, organism-based. Also on record: dose 2.5 mg/kg, route subcutaneous. The essentials: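 Hot plate was held at 55 °C with a 40 s cutoff. End-point was paw lick or jump. Control latency was measured twice, ≥10 min apart. Response was calculated as %MPE. Groups of 8–12; AD50 from ≥4 doses.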
On to `COC(=O)[C@H]1[C@@H](c2ccc(Cl)c(C)c2)C[C@@H]2CC[C@H]1N2C`, for which the IC50 is 0.35 mg/kg.
Take `Cc1ccc([C@H]2C[C@@H]3CC[C@H]([C@H]2c2cc(-c4ccc(Cl)cc4)no2)N3C)cc1`: the IC50 is above 20 mg/kg.
